Laboratory results taken from ChEMBL document CHEMBL3994675, “Carbamylmethyl Mercaptoacetate Thioether: A Novel Scaffold for the Development of L1 Metallo-β-lactamase Inhibitors” (ACS Med Chem Lett, 2017).

Assays:
[1] = Inhibition of IMP1 (unknown origin) expressed in Escherichia coli BL21(DE3) at 100 uM using cefazolin as substrate preincubated for 30 mins followed by substrate addition by UV-Visible spectrophotometric method relative to control
Method in brief: (§1)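 Purified enzyme preincubated with 100 μM inhibitor in its enzyme-specific buffer, then substrate added: 50 μM cefazolin for IMP-1 and L1, 40 μM imipenem for ImiS. Hydrolysis followed by UV-vis spectrophotometry. Preincubation times of 3–60 min were tested. % inhibition = activity without inhibitor (100%) minus residual activity.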

[2] = tested on: Escherichia coli; assay: Growth inhibition of Escherichia coli DH10B harboring pBC SK(+)-L1 at 1024 ug/ml after 12 hrs macrodilution broth method; design: species or system K-12 substr. DH10B
Method in brief: (§2)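 Cefazolin MIC determined for E. coli DH10B carrying pBC SK(+)-L1 and for E. coli not expressing L1, with and without compound.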

[3] = tested on: L929; assay: Cytotoxicity against mouse L929 cells assessed as reduction in cell viability up to 400 uM after 48 hrs by CCK assay; assay type: cell-based; conditions: l929, 48 h
Method in brief: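 L-929 mouse fibroblasts exposed to compound at 12.5, 25, 50, 100, 200 and 400 μM working concentrations; cell viability measured.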

[4] = Inhibition of L1 (unknown origin) expressed in Escherichia coli BL21(DE3) at 100 uM using cefazolin as substrate preincubated for 30 mins followed by substrate addition by UV-Visible spectrophotometric method relative to control; method in brief: as §1
[5] = Inhibition of IMP1 (unknown origin) expressed in Escherichia coli BL21(DE3) at 100 uM using cefazolin as substrate preincubated for 3 to 60 mins followed by substrate addition by UV-Visible spectrophotometric method; conditions: TDE = time-dependent effect; method in brief: as §1
[6] = Inhibition of ImiS (unknown origin) expressed in Escherichia coli BL21(DE3) at 100 uM using imipenem as substrate preincubated for 3 to 60 mins followed by substrate addition by UV-Visible spectrophotometric method relative to control; conditions: TDE = time-dependent effect; method in brief: as §1
[7] = Inhibition of L1 (unknown origin) expressed in Escherichia coli BL21(DE3) using cefazolin as substrate preincubated for 30 mins followed by substrate addition by UV-Visible spectrophotometric method
Method in brief: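 L1 IC50 measured in 30 mM Tris, pH 8.5, with cefazolin as substrate and inhibitor at 0.1–20 μM. Run in triplicate; mean ± SD reported.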

[8] = tested on: Escherichia coli; assay: Growth inhibition of Escherichia coli DH10B at 1024 ug/ml after 12 hrs macrodilution broth method; design: species or system K-12 substr. DH10B; method in brief: as §2
[9] = Inhibition of L1 (unknown origin) expressed in Escherichia coli BL21(DE3) at 100 uM using cefazolin as substrate preincubated for 3 to 60 mins followed by substrate addition by UV-Visible spectrophotometric method relative to control; conditions: TDE = time-dependent effect; method in brief: as §1
[10] = Inhibition of ImiS (unknown origin) expressed in Escherichia coli BL21(DE3) at 100 uM using imipenem as substrate preincubated for 30 mins followed by substrate addition by UV-Visible spectrophotometric method relative to control; method in brief: as §1
[11] = Inhibition of L1 (unknown origin) expressed in Escherichia coli DH10B harboring pBC SK(+)-L1 assessed as potentiation of cefazolin-induced antibacterial activity by measuring cefazolin MIC at 1024 ug/ml after 12 hrs macrodilution broth method
Method in brief: (§3)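 Cefazolin MICs were read for E. coli DH10B carrying pBC SK(+)-L1 across a series of inhibitor concentrations. Cefazolin alone (no inhibitor) on the same strain served as the reference MIC. E. coli not expressing L1 was tested alongside as the susceptible comparator.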

[12] = Inhibition of L1 (unknown origin) expressed in Escherichia coli DH10B harboring pBC SK(+)-L1 assessed as potentiation of cefazolin-induced antibacterial activity by measuring cefazolin MIC at 4 ug/ml after 12 hrs macrodilution broth method; method in brief: as §3
[13] = Inhibition of L1 (unknown origin) expressed in Escherichia coli DH10B harboring pBC SK(+)-L1 assessed as potentiation of cefazolin-induced antibacterial activity by measuring cefazolin MIC at 32 ug/ml after 12 hrs macrodilution broth method; method in brief: as §3
[14] = Inhibition of L1 (unknown origin) expressed in Escherichia coli DH10B harboring pBC SK(+)-L1 assessed as potentiation of cefazolin-induced antibacterial activity by measuring cefazolin MIC at 16 ug/ml after 12 hrs macrodilution broth method; method in brief: as §3
[15] = Inhibition of L1 (unknown origin) expressed in Escherichia coli DH10B harboring pBC SK(+)-L1 assessed as potentiation of cefazolin-induced antibacterial activity by measuring cefazolin MIC at 512 ug/ml after 12 hrs macrodilution broth method; method in brief: as §3
[16] = Inhibition of L1 (unknown origin) expressed in Escherichia coli DH10B harboring pBC SK(+)-L1 assessed as potentiation of cefazolin-induced antibacterial activity by measuring cefazolin MIC at 8 ug/ml after 12 hrs macrodilution broth method; method in brief: as §3
[17] = Inhibition of L1 (unknown origin) expressed in Escherichia coli DH10B harboring pBC SK(+)-L1 assessed as potentiation of cefazolin-induced antibacterial activity by measuring cefazolin MIC at 128 ug/ml after 12 hrs macrodilution broth method; method in brief: as §3
[18] = Inhibition of L1 (unknown origin) expressed in Escherichia coli DH10B harboring pBC SK(+)-L1 assessed as potentiation of cefazolin-induced antibacterial activity by measuring cefazolin MIC at 256 ug/ml after 12 hrs macrodilution broth method; method in brief: as §3
[19] = Inhibition of L1 (unknown origin) expressed in Escherichia coli DH10B harboring pBC SK(+)-L1 assessed as potentiation of cefazolin-induced antibacterial activity by measuring cefazolin MIC at 64 ug/ml after 12 hrs macrodilution broth method; method in brief: as §3
[20] = Inhibition of L1 (unknown origin) expressed in Escherichia coli DH10B harboring pBC SK(+)-L1 assessed as potentiation of cefazolin-induced antibacterial activity by measuring fold reduction in cefazolin MIC at 1024 ug/ml after 12 hrs macrodilution broth method relative to cefazolin alone; method in brief: as §3
[21] = Mixed-type inhibition of L1 (unknown origin) expressed in Escherichia coli BL21(DE3) using varying levels of cefazolin as substrate preincubated for 30 mins followed by substrate addition by Michaelis-Menten plot analysis
[22] = Chemical stability in pH 7 Tris buffer after 4 days by UV-Visible spectral analysis; assay type: physicochemical; conditions: pH 7, 96 h
Method in brief: (§4)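 Compounds incubated in aqueous solution at pH 5.0, 7.0 and 9.0 for 4 days; stability followed by UV-vis spectra.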

[23] = Chemical stability in pH 5 Tris buffer after 4 days by UV-Visible spectral analysis; assay type: physicochemical; conditions: pH 5, 96 h; method in brief: as §4
[24] = Chemical stability in pH 9 Tris buffer after 4 days by UV-Visible spectral analysis; assay type: physicochemical; conditions: pH 9, 96 h; method in brief: as §4

Row | SMILES | inhibition [1] | growth inhibition (GI) [2] | inhibition [4] | inhibition [5] | inhibition [6] | IC50 [7] | growth inhibition (GI) [8] | inhibition [9] | inhibition [10] | MIC [11] | other results
1 | O=C([O-])CSCC(=O)Nc1ccccc1[N+](=O)[O-].[K+] | 44% | Non-Toxic | 77% | Tde | Tde | 4210 nM | Non-Toxic | Tde | 21% | 16 µg/mL | Activity [3]: Non-Toxic
2 | CCCCc1ccc(NC(=O)CSCC(=O)[O-])cc1.[K+] | 64% | Non-Toxic | 97% | Tde | Tde | 430 nM | Non-Toxic | Tde | 29% | 2 µg/mL | MIC [12]: 16 µg/mL; MIC [13]: 16 µg/mL; MIC [14]: 16 µg/mL; MIC [15]: 8 µg/mL; MIC [16]: 16 µg/mL; MIC [17]: 16 µg/mL; MIC [18]: 8 µg/mL; MIC [19]: 16 µg/mL; fold change (FC) [20]: 8
3 | CC(C)CNC(=O)CSCC(=O)[O-].[K+] | 59% | Non-Toxic | 78% | Tde | Tde | 3810 nM | Non-Toxic | Tde | 23% | 16 µg/mL | 
4 | CCCCNC(=O)CSCC(=O)[O-].[K+] | 55% | Non-Toxic | 89% | Tde | Tde | 1230 nM | Non-Toxic | Tde | 20% | 16 µg/mL | 
5 | Cc1ccccc1NC(=O)CSCC(=O)[O-].[K+] | 50% | Non-Toxic | 95% | Tde | Tde | 460 nM | Non-Toxic | Tde | 24% | 16 µg/mL | 
6 | CCc1ccccc1NC(=O)CSCC(=O)[O-].[K+] | 80% | Non-Toxic | 92% | Tde | Tde | 590 nM | Non-Toxic | Tde | 21% | 16 µg/mL | Ki [21]: 3700 nM
7 | O=C([O-])CSCC(=O)Nc1ccccc1Cl.[K+] | 53% | Non-Toxic | 80% | Tde | Tde | 1040 nM | Non-Toxic | Tde | 39% | 16 µg/mL | Stability [22]: Unstable; Stability [23]: Unstable; Stability [24]: Unstable
8 | O=C([O-])CSCC(=O)Nc1ccccc1.[K+] | 43% | Non-Toxic | 92% | Tde | Tde | 980 nM | Non-Toxic | Tde | 18% | 16 µg/mL | Activity [3]: Non-Toxic
9 | O=C([O-])CSCC(=O)NCc1ccccc1.[K+] | 51% | Non-Toxic | 97% | Tde | Tde | 460 nM | Non-Toxic | Tde | 21% | 16 µg/mL | 
10 | O=C([O-])CSCC(=O)Nc1ccc(Cl)cc1.[K+] | 48% | Non-Toxic | 73% | Tde | Tde | 20000 nM | Non-Toxic | Tde | 25% | 16 µg/mL | 
11 | O=C([O-])CSCC(=O)Nc1ccccc1O.[K+] | 40% | Non-Toxic | 95% | Tde | Tde | 580 nM | Non-Toxic | Tde | 74% | 8 µg/mL | 
12 | O=C([O-])CSCC(=O)Nc1ccc(C(=O)O)cc1.[K+] | 71% | Non-Toxic | 75% | Tde | Tde | 7500 nM | Non-Toxic | Tde | 87% | 16 µg/mL | 
13 | O=C([O-])CSCC(=O)Nc1cccc(Cl)c1.[K+] | 48% | Non-Toxic | 79% | Tde | Tde | 2010 nM | Non-Toxic | Tde | 34% | 16 µg/mL | Ki [21]: 31800 nM
14 | CC(C)(C)NC(=O)CSCC(=O)[O-].[K+] | 69% | Non-Toxic | 91% | Tde | Tde | 750 nM | Non-Toxic | Tde | 21% | 16 µg/mL | Activity [3]: Non-Toxic
15 | O=C([O-])CSCC(=O)Nc1ccc([N+](=O)[O-])cc1.[K+] | 45% | Non-Toxic | 71% | Tde | Tde | > 20000 nM | Non-Toxic | Tde | 85% | 2 µg/mL | MIC [12]: 16 µg/mL; MIC [13]: 16 µg/mL; MIC [14]: 16 µg/mL; MIC [15]: 8 µg/mL; MIC [16]: 16 µg/mL; MIC [17]: 8 µg/mL; MIC [18]: 8 µg/mL; MIC [19]: 16 µg/mL; fold change (FC) [20]: 8
